Data from the RNAGym collection of RNA variant scans (doi:10.1126/science.aae0568).
Variants at the floor of the assay were thinned out.

B1: tRNA (parent)
chain: GUUCCGUUGGCGUAAUGGUAACGCGUCUCCCUCCUAAGGAGAAGACUGCGGGUUCGAGUCCCGUACGGAACG

Variants of: B1
Experiment: yeast fitness relative to wild type (ratio to wild type); higher = fitter; tRNA-Arg(CCU), competitive growth, 37 C, YPD
In short: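 Genotype frequency changes were the basis for Darwinian fitness relative to wild type. The frequencies came from 100-nucleotide paired-end sequencing of gene amplicons from the start population and each end population of pooled yeast strains with tRNA-Arg(CCU) gene variants at the native locus. Competition ran in YPD at 37°C for 24 hours in six replicates, genotypes needed ≥ 100 starting reads, and estimates < 0.5 were set to 0.5.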

Variant	yeast fitness
C24U A57C C60U G67C	≤ 0.5
C24U A57C C61A A70G	≤ 0.5
C24U A57C G68U	≤ 0.5
C24U A57G C61G	≤ 0.5
C24U A57U	0.641
C24U A65U A69C	0.564
C24U A69C	0.887
C24U A69C A70C	0.536
C24U A69U	0.99
C24U A69U A70C	0.756
C24U A70U	0.881
C24U C27A C30U	0.597
C24U C27A C30U G63U	≤ 0.5
C24U C27A U53A C66U	≤ 0.5
C24U C27G A65C	≤ 0.5
C24U C27G U59A A70G	≤ 0.5
C24U C27U A40G G44A G50C	≤ 0.5
C24U C27U A43C	1.04
C24U C27U A43C U47C	0.618
C24U C27U G50C	≤ 0.5
C24U C29A U32A C46G A57C	0.5
C24U C29A U32A C46G A70U	≤ 0.5
C24U C29G	0.674
C24U C29G C33U A57G	≤ 0.5

Variant	yeast fitness
C24U C29G C60U C66U	≤ 0.5
C24U C29G G38C A42C	≤ 0.5
C24U C29U A36C A42U A57U	0.518
C24U C29U A36U A70C	≤ 0.5
C24U C29U A42G C55U	≤ 0.5
C24U C29U A42G U59A C61U	≤ 0.5
C24U C29U A42G U59C	≤ 0.5
C24U C29U C30A	0.706
C24U C29U C31G	0.806
C24U C29U C49U G51U	≤ 0.5
C24U C30A	0.898
C24U C30A A65G	≤ 0.5
C24U C30A C55U	≤ 0.5
C24U C30G	0.836
C24U C30G C31A A43G	≤ 0.5
C24U C30G C61U A65U C66U	≤ 0.5
C24U C30U A40C G68C	0.545
C24U C30U A57G C66U	0.538
C24U C30U C31G	0.623
C24U C30U C31G A57G	0.576
C24U C30U C34U G52A	≤ 0.5
C24U C30U C49U U53C	≤ 0.5
C24U C30U G38C	0.55
C24U C30U G58C A70G	≤ 0.5

Variant	yeast fitness
C24U C30U G63A	0.502
C24U C31A A43C G58C U64G	≤ 0.5
C24U C31A A57C	0.704
C24U C31A C33A C34U C46A	≤ 0.5
C24U C31A C34A G56C	≤ 0.5
C24U C31A C34U	≤ 0.5
C24U C31A C49U A57C	≤ 0.5
C24U C31A C55G A57U	0.532
C24U C31A U54G	0.75
C24U C31G	0.845
C24U C31G A43G	0.69
C24U C31G A65U	0.508
C24U C31G C33U U59A C62U	≤ 0.5
C24U C31G C34G A43U G68C A69G	≤ 0.5
C24U C31G C46U	0.562
C24U C31G C61G	0.513
C24U C31G G44A	0.508
C24U C31G G44A U64A	≤ 0.5
C24U C31G G50A U64C	≤ 0.5
C24U C31G U64C	0.572
C24U C31U	0.96
C24U C31U A42G	0.574
C24U C31U C49U	0.874
C24U C31U C49U A70U	0.64

Variant	yeast fitness
C24U C31U G68U	0.544
C24U C31U U54A	≤ 0.5
C24U C33A A40G	0.513
C24U C33A U47C	0.516
C24U C33G C34U	0.672
C24U C33G C34U C62U	≤ 0.5
C24U C33G G52C C61U	≤ 0.5
C24U C33G U53C C55U A70G	≤ 0.5
C24U C33U	0.747
C24U C33U C46U C49A C62U A69U	≤ 0.5
C24U C33U G41A C61U	≤ 0.5
C24U C33U G44C	0.633
C24U C33U G48A C61U	≤ 0.5
C24U C34A G39A	0.535
C24U C34G	0.72
C24U C34G A45U G68C	≤ 0.5
C24U C34G A57U C61G	≤ 0.5
C24U C34G C62U	0.584
C24U C34G G51A	0.663
C24U C34G G56A	≤ 0.5
C24U C34U	0.688
C24U C34U A40G C55G	≤ 0.5
C24U C34U A40G G50A C55G	≤ 0.5
C24U C34U A57U C60U	≤ 0.5

Variant	yeast fitness
C24U C34U A69C	0.502
C24U C34U C46A	≤ 0.5
C24U C34U C46A G67A	≤ 0.5
C24U C34U C46U	≤ 0.5
C24U C34U C49U C61U	≤ 0.5
C24U C34U G41A	0.539
C24U C34U G56C A57G G68U	≤ 0.5
C24U C34U G58A	≤ 0.5
C24U C46A	0.925
C24U C46A C55U G58C	0.793
C24U C46A U64C	0.973
C24U C46G	1.01
C24U C46G C49A C61U	≤ 0.5
C24U C46U	0.983
C24U C46U A65U	0.714
C24U C46U A70U	0.75
C24U C49A	0.716
C24U C49G G56C	≤ 0.5
C24U C49G G56C G58A	0.57
C24U C49U	0.969
C24U C49U A65U	0.577
C24U C49U U54G	0.588
C24U C49U U54G G67A	≤ 0.5
C24U C49U U64A	≤ 0.5

Variant	yeast fitness
C24U C55A	0.655
C24U C55A U59G A65C	≤ 0.5
C24U C55G A70U	0.698
C24U C55G C61G	≤ 0.5
C24U C55G C66A	≤ 0.5
C24U C60A	0.527
C24U C60G A65U	≤ 0.5
C24U C60G A70C	0.562
C24U C60G C66G	≤ 0.5
C24U C61A	0.612
C24U C61G	0.598
C24U C61G C66U A69U	0.539
C24U C61U	0.881
C24U C61U A70C	0.714
C24U C61U U64C	0.697
C24U C62A	0.684
C24U C62G U64G	≤ 0.5
C24U C66G G68C	≤ 0.5
C24U C66U	0.794
C24U C66U A69C	0.568
C24U G25A C30U C46A C55G C60A	≤ 0.5
C24U G25A C30U G50A G56A	≤ 0.5
C24U G25A C30U G50A G68C	≤ 0.5
C24U G25C C30U A45U C49G A65U	≤ 0.5

Variant	yeast fitness
C24U G25C C46U G50C	≤ 0.5
C24U G25C C61A	≤ 0.5
C24U G38C C62G	0.623
C24U G38C G52C	≤ 0.5
C24U G39A	0.875
C24U G39A A70C	0.668
C24U G39C	0.735
C24U G39C C61U	0.549
C24U G41A	0.926
C24U G41A C61G	0.587
C24U G41C C49A	0.778
C24U G44A C55G G56A A57U	0.79
C24U G44A U54C	0.726
C24U G44A U54G G67A	≤ 0.5
C24U G44C C62U	0.784
C24U G44C G58C	0.995
C24U G48A C62G A69U	0.606
C24U G48A U64A	≤ 0.5
C24U G48C C62A	0.579
C24U G48U	0.783
C24U G50A	0.844
C24U G51A	0.675
C24U G51A A57U	≤ 0.5
